RAM inhibit = yeast RAM network inhibition. inhibition, % at 50 µM. S. cerevisiae dse1pr::URA3 reporter, 5-FOA growth OD615, 2 d; analog-sensitive cbk1-as2 kinase mutant strain. hit rate 1.8% among 190,000;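 active means inhibition above a set limit, 3 SD over mean compound inhibition, cut at about 8.4% in these data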;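 further: inhibition rescues growth on 5-FOA so higher OD means more RAM inhibition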
HMGR II inh = blocks class II HMG-CoA reductase of Enterococcus faecalis; inhibition, % at 10 µM; purified E. faecalis HMGR, NADPH absorbance 340 nm kinetic; AID 1066; hit rate 0.41% among 190,000;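 active means inhibition above a set limit, the median over all tested compounds plus 3 SD, cut at about 9.5% in these data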;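 further: enzyme runs in reverse so mevalonate oxidation gives rising NADPH absorbance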
Insulin prom inh = TRM-6 insulin promoter activity inhibition; TRM-6 cells, insulin promoter-eGFP reporter, imaging; reporter expression induced with tamoxifen; inhibition, % at 2 µM; hit rate 0.9% among 130,000; AID 1273;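 active means inhibition above the mean plus 3 SD, with well images judged a real hit on visual review, cut at about 60% in these data, passing the limit was not always enough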
Yeast growth inh = chemicals that inhibit yeast BB579 growth in restrictive medium (lifespan-shortening candidates) | S. cerevisiae BB579 growth, OD615, 48 h | inhibition, % at 10 µM | hit rate 0.51% among 140,000 | AID 804;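 active means inhibition above a set limit, 3 SD over the mean compound inhibition, cut at about 44% in these data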
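System: Saccharomyces cerevisiae DeaD strain BB579, replicative lifespan model yeast. Buffer or medium: restrictive glucose-based CSMM-D medium. Doses: one dose, 10 µM compound with 0.25% DMSO. Timing: 4 h preincubation and 48 h exposure at 30 °C. Detection: turbidity as optical density at 615 nm. Benchmarks: amphotericin B 10 µg/mL, positive.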
Yeast lifespan up = yeast lifespan extension | hit rate 0.68% among 130,000 | S. cerevisiae growth with nicotinamide, OD615; deaD strain in restrictive glucose medium | inhibition of the nicotinamide effect, % at 10 µM;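 active means inhibition above a set limit, placed 3 SD over the median of all compounds, cut at about 26% in these data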
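System: DeaD-strain S. cerevisiae / Buffer or medium: CSMM-D, restrictive glucose (dextrose) synthetic minimal medium / Probe or stimulus: nicotinamide, 1.5 mM, co-present with compound / Compound: one concentration, 10 µM, DMSO 0.25% / Incubation: 48 h compound exposure at 30 °C, humidified / Technique: optical density (absorbance) at 615 nm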
RAM 5-FOA = RAM network inhibition, efflux-deficient strain; shares compounds with RAM inhibit; S. cerevisiae efflux-deficient reporter strain, 5-FOA growth OD615, 2 days; max inhibition, %; 1,200 tested, under 10 active; AID 1305; call rule not given here
Hits are given with their value; i = inactive; nt = not tested or not shown. In the library only some 3.7% were active in any assay of this set; here they are far more common.

SMILES	RAM inhibit	HMGR II inh	Insulin prom inh	Yeast growth inh	Yeast lifespan up	RAM 5-FOA
O=C(OCCCN=C1NS(=O)(=O)c2ccccc21)c1ccc([N+](=O)[O-])cc1	i	i	i	nt	nt	nt
CS(=O)(=O)Nc1ccc(C(=O)Nc2ccccc2Sc2ccccc2)cc1	12	i	i	i	i	i
COc1ccc(O[C@H]2C=C[C@@H](c3ccccc3)O[C@@H]2CO/N=C(\C)CCC(=O)OC[C@H]2O[C@H](c3ccccc3)C=C[C@@H]2Oc2ccc(OC)cc2)cc1	25	i	i	i	i	i
O=C(COc1ccc(Cl)cc1[N+](=O)[O-])N1CCCCCC1	i	i	nt	nt	nt	nt
O=C(Nc1ccc(F)cc1)c1sccc1SCc1cccc(C(F)(F)F)c1	14	i	i	i	i	i
COc1ccc2c(c1)C(C)CC(C)(C)N2C(=O)CSc1nc2ccccc2s1 (stereo not given)	13	i	nt	i	i	i
COc1ccc(C(=O)NCc2nnc(SC)n2Cc2ccccc2)cc1	i	i	i	nt	nt	nt
CC1CCCC(NC(=O)COC(=O)CSc2ccc3ccccc3c2)C1C (stereo not given)	12	i	i	i	i	i
O=[N+]([O-])c1ccc(COc2cccc(CNc3ccc(Br)cc3)c2)cc1	14	i	nt	i	i	i
O=C(CN1CCOCC1)N1CCN(c2ccc3ccccc3n2)CC1	i	i	nt	nt	nt	nt
Cc1ccccc1N/C=C/C(=C(C#N)C#N)N(C)C	i	i	i	i	i	nt
CCc1oc2ccccc2c1C(=O)c1cc(Br)c(O)c(Br)c1	16	i	i	82	i	i
O=C(COC(=O)CCc1c[nH]c2ccccc12)NC(c1ccccc1)c1ccccc1	17	i	i	i	i	i
CCc1ccc(NC(=S)Nc2ccc(S(=O)(=O)Nc3ncccn3)cc2)cc1	i	i	i	nt	nt	nt
Cc1ccccc1NC(=O)/C(C#N)=C/c1ccsc1	i	i	i	i	i	nt
Cc1cc(NC(=O)COC(=O)C(Nc2ccc(C(F)(F)F)cc2Cl)C(C)C)no1 (stereo not given)	13	i	nt	i	i	i
CC(C)c1ccccc1NC(=O)COC(=O)Cc1ccsc1	i	i	nt	i	i	nt
Cc1nn(-c2ccccc2Cl)c(Cl)c1/C=N/Nc1cccc(C(=O)O)c1	i	i	i	i	i	nt
CCOC(=O)c1ccc(NC(=O)CN(C)S(=O)(=O)c2ccc(Br)s2)cc1	i	i	i	i	i	nt
O=C(COC(=O)CCN1C(=O)/C(=C\C=C\c2ccccc2)SC1=S)Nc1ccc(Br)cc1	16	i	i	nt	nt	i
COc1ccccc1C1(CCNS(=O)(=O)c2ccc(C)cc2)CCOC(C(C)C)C1 (stereo not given)	13	i	nt	i	i	i
O=C(CCCOc1ccc(Cl)cc1Cl)N/N=C/c1cccc([N+](=O)[O-])c1	i	i	i	i	i	nt
CN(C)N=Nc1ccc(S(N)(=O)=O)cc1	i	i	i	nt	nt	nt
COc1ccc(CNC(=O)c2cccc(-c3ccc(C)c4ccccc34)n2)cc1	12	i	i	i	i	i
Cc1ccc(N=N/C(=C\O)C(=O)c2ccncc2)cc1	i	i	i	i	i	nt
SMILES	RAM inhibit	HMGR II inh	Insulin prom inh	Yeast growth inh	Yeast lifespan up	RAM 5-FOA
CCOc1ccc(NC(=O)CSc2nnc(-c3ccccc3Cl)n2Cc2ccco2)cc1	15	i	nt	i	i	i
COc1cccc(NC(=S)NCCC(c2ccccc2)c2ccccc2)c1	12	i	nt	i	i	i
C/C(=N/NC(=O)CNC(=O)c1cccnc1)c1cccc([N+](=O)[O-])c1	i	i	i	nt	nt	nt
O=C(O)C1Cc2[nH]cnc2C(c2ccccc2O)N1 (stereo not given)	i	i	i	i	i	nt
CCCN(CC1CC1)C(=O)CSc1ncnc2sc(C)c(C)c12	14	i	i	i	i	i
Cc1ccc(NC(=O)Cc2ccc(Cl)c(Cl)c2)cc1S(=O)(=O)N(C)C	12	i	i	i	i	i
Cc1cccc(C(=O)Nc2cccc(OC(=O)c3cccc(C)c3)c2)c1	14	i	i	i	i	i
COc1ccc(C2=NN(C(C#N)c3ccc(OC)cc3)C(c3ccccc3)C2)cc1 (stereo not given)	14	i	i	i	i	i
O=C(Nc1ccccc1)C1=C[C@H](C2CCCCC2)C[C@H](OCc2ccc(CO)cc2)O1	14	i	nt	nt	nt	i
CCOCCCNC(=O)C(NC(=O)Cc1cccs1)c1ccc(OC)cc1 (stereo not given)	i	i	nt	nt	nt	nt

Compound activity (PubChem BioAssay)
